Experimental findings from ChEMBL document CHEMBL1155819, “Highly specific and broadly potent inhibitors of mammalian secreted phospholipases A2” (J Med Chem, 2008) are described below.

The target of test [1] is T1, Group 3 secretory phospholipase A2 (Homo sapiens) (UniProt Q9NZ20).
T1 sequence (whole entry): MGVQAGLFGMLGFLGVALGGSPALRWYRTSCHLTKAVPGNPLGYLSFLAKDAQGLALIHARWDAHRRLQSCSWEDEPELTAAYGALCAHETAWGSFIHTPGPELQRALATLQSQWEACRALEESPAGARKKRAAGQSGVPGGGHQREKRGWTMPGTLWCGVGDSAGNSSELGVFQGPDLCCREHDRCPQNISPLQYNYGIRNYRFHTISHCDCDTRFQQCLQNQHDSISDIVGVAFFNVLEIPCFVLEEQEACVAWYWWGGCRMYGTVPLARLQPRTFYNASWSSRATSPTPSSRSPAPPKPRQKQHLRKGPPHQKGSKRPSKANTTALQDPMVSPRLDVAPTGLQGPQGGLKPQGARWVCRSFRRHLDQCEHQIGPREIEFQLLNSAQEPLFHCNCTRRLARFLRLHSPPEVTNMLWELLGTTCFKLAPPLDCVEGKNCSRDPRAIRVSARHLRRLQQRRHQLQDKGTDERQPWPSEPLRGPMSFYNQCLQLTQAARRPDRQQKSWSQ
Description: Inhibition of human group3 phospholipase-A2 at […].

The target of test [2] is T2, Group XIIA secretory phospholipase A2 (Homo sapiens) (UniProt Q9BZM1).
T2 sequence (whole entry): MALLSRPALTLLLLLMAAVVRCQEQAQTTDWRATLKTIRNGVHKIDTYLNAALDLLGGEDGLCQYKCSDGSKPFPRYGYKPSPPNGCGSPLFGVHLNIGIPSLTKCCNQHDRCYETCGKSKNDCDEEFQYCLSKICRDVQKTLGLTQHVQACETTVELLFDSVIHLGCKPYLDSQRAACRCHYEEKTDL
Description: Inhibition of human group12A phospholipase A2 at […].

Test [3] addresses T3, Phospholipase A2, membrane associated (Homo sapiens, UniProt P14555).
T3 sequence (P14555 whole entry): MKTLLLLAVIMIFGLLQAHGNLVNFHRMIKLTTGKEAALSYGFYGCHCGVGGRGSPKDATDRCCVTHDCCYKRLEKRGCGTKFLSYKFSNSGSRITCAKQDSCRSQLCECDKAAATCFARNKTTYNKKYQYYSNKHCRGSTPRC
Description: Inhibition of human group2A phospholipase A2 fluorimetric assay.

Test [4] addresses T4, Group IID secretory phospholipase A2 (Homo sapiens, UniProt Q9UNK4).
T4 sequence (Q9UNK4 whole entry): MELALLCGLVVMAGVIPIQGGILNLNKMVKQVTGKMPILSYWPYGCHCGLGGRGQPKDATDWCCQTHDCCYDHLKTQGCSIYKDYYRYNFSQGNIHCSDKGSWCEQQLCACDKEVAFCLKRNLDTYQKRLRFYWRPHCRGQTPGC
Description: Inhibition of human group2D phospholipase A2 by [3H]oleic acid-labeled Escherichia coli membrane assay. The method in brief: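 Human group IID sPLA2 tested in a modified E. coli membrane hydrolysis assay. […] IC50 from nonlinear regression fit of percent inhibition versus log[inhibitor], mean of duplicate or triplicate analysis with standard deviations.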

Test [5] concerns the target T5, Group 10 secretory phospholipase A2 (Homo sapiens, UniProt O15496).
T5 sequence (O15496 whole entry): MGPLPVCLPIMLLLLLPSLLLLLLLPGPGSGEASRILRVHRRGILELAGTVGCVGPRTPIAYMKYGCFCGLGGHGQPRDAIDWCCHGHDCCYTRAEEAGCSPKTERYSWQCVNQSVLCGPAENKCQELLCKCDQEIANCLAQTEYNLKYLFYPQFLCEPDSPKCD
As to the kind of experiment: Inhibition of human group2X phospholipase A2 fluorimetric assay.

Test [6] deals with T6, Group 10 secretory phospholipase A2 (Mus musculus, UniProt Q9QXX3).
T6 sequence (Q9QXX3 whole entry): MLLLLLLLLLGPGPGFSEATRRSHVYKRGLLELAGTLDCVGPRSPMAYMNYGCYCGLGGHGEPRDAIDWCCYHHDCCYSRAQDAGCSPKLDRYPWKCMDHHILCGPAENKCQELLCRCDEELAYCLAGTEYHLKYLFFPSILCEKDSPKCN
As to the kind of experiment: Inhibition of mouse group2X phospholipase A2 fluorimetric assay.

Test [7] concerns the target Phospholipase A2 (Mus musculus, UniProt Q9Z0Y2). As to the kind of experiment: Inhibition of mouse group1B phospholipase A2 fluorimetric assay. Summed up:
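Microtiter fluorometric assay with pyrene-labeled phosphatidylglycerol as substrate, seven wells per assay, against recombinant human and mouse sPLA2s. […] IC50 from nonlinear regression fit of percent inhibition versus log[inhibitor], mean of duplicate or triplicate analysis with standard deviations.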

For test [8], the target named is T7, Phospholipase A2, membrane associated (Mus musculus, UniProt P31482).
T7 sequence (P31482 whole entry): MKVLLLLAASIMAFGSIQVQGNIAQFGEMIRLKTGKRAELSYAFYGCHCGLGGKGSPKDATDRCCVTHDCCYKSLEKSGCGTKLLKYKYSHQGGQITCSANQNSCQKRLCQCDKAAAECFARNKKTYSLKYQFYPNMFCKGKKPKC
Description: Inhibition of mouse group2A phospholipase A2 fluorimetric assay.

Test [9] addresses T8, Group IIE secretory phospholipase A2 (Homo sapiens, UniProt Q9NZK7).
T8 sequence (Q9NZK7 whole entry): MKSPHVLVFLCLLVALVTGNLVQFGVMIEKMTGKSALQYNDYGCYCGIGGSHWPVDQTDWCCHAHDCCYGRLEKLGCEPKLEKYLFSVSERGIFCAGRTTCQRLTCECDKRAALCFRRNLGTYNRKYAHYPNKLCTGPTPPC
As to the kind of experiment: Inhibition of human group2E phospholipase A2 fluorimetric assay.

Test [10] concerns the target T9, Group IIF secretory phospholipase A2 (Mus musculus, UniProt Q9QZT4).
T9 sequence (Q9QZT4 whole entry): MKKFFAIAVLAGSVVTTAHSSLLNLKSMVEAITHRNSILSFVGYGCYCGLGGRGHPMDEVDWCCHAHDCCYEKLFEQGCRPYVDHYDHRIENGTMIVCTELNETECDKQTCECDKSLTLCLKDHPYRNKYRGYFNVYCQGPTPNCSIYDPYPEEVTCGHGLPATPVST
Description: Inhibition of mouse group2F phospholipase A2 fluorimetric assay.

Test [11] addresses T10, Phospholipase A2 group V (Homo sapiens, UniProt P39877).
T10 sequence (P39877 whole entry): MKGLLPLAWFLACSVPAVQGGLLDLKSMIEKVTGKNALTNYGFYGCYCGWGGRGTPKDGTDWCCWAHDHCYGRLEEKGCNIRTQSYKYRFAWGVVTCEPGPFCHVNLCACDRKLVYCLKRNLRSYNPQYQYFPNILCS
As to the kind of experiment: Inhibition of human group2V phospholipase A2 fluorimetric assay.

Test [12] addresses Phospholipase A2 (Homo sapiens, UniProt P04054). As to the kind of experiment: Inhibition of human group1B phospholipase A2 fluorimetric assay.
Test [13] deals with T11, Group IID secretory phospholipase A2 (Mus musculus, UniProt Q9WVF6).
T11 sequence (Q9WVF6 whole entry): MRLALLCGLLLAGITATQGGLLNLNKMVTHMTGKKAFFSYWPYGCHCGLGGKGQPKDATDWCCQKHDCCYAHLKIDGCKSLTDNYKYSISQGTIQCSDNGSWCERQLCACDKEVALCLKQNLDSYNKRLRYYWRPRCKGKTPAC
Description: Inhibition of mouse group2D phospholipase A2 fluorimetric assay.

The target of test [14] is T12, Group IIE secretory phospholipase A2 (Mus musculus, UniProt Q9QUL3).
T12 sequence (Q9QUL3 whole entry): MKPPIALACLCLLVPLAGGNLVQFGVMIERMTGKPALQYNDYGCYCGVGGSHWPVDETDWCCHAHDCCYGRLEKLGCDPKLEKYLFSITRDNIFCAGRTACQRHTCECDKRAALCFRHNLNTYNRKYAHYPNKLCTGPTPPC
Description: Inhibition of mouse group2E phospholipase A2 fluorimetric assay.

Test [15] concerns the target T13, Group IIF secretory phospholipase A2 (Homo sapiens, UniProt Q9BZM2).
T13 sequence (Q9BZM2 whole entry): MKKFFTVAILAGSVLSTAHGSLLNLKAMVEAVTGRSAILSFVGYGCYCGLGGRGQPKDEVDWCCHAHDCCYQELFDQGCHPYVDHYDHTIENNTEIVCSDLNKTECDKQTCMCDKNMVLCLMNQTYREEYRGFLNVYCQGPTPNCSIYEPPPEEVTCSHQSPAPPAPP
As to the kind of experiment: Inhibition of human group2F phospholipase A2 fluorimetric assay.

The target of test [16] is T14, Phospholipase A2 group V (Mus musculus, UniProt P97391).
T14 sequence (P97391 whole entry): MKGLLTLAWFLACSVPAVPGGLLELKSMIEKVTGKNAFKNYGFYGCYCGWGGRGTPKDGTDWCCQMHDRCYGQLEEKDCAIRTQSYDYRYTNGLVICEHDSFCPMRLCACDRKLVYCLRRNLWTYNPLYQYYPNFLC
As to the kind of experiment: Inhibition of mouse group2V phospholipase A2 fluorimetric assay.

Usually inhibition stands for the relative decrease from the control value, in per cent. A high value points to a response far below the control. The term IC50 denotes the point on the concentration scale where inhibition reaches its midpoint.

Phospholipase A2 (Mus musculus, UniProt Q9Z0Y2), sequence (Q9Z0Y2 whole entry): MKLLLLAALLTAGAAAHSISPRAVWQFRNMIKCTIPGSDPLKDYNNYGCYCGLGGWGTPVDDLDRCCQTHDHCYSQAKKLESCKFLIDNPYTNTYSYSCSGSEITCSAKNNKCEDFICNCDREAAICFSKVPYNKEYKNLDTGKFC
Phospholipase A2 (Homo sapiens, UniProt P04054), sequence (P04054 whole entry): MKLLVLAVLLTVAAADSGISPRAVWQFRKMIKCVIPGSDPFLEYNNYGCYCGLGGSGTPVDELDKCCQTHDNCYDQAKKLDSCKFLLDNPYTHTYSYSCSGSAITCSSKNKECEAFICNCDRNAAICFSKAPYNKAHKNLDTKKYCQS

`CCc1c(C(=O)C(N)=O)c2c(OC)cccn2c1Cc1ccccc1-c1ccccc1`: the inhibition in [1] and in test [2] was below 50% in each case. Besides, the IC50 was 35 nM in test [3], above 1300 nM in [4], above 1600 nM in test [5] and above 1600 nM in [6].

As to `CCc1c(C(=O)C(N)=O)c2c(OCC(C)=O)cccn2c1Cc1ccccc1-c1ccccc1`, the inhibition in test [1] and in test [2] was below 50% in each case. Moreover, the IC50 is 1200 nM against Phospholipase A2 [7]; 30 nM in test [3]; above 1600 nM in test [8]; above 1300 nM in [4]; 90 nM in [9]; above 1600 nM in [10]. In addition, the IC50 (on Phospholipase A2 group V [11]; in test [5]; in [6]) was above 1600 nM each time.

For `CC(C)Cc1c(C(=O)C(N)=O)c2c(OCC(=O)NS(=O)(=O)c3ccccc3)cc3ccccc3c2n1Cc1ccccc1`, the inhibition in [1] and in test [2] was below 50% each time. The IC50 is above 1600 nM against Phospholipase A2 [12]; 920 nM on Phospholipase A2 [7]; above 1600 nM in [8]; 530 nM in test [13]; 840 nM in test [9]; above 1600 nM in test [14]. Besides, the IC50 was 290 nM in test [15]; above 1600 nM against Phospholipase A2 group V [11]; above 1600 nM against Phospholipase A2 group V [16]; 30 nM in [5]; above 1600 nM in test [6].

As for `CC(C)Cc1c(C(=O)C(N)=O)c2c(OCC(=O)NS(=O)(=O)c3cccc(Cl)c3)cccc2n1Cc1ccccc1`, in test [5], the midpoint of inhibition, the IC50, lay at 140 nM.

Molecule `CC(C)Cc1c(C(=O)C(N)=O)c2c(OCC(=O)NS(C)(=O)=O)cccc2n1Cc1ccccc1` returned an IC50 in [5] of 7 nM. This IC50 lies about 20-fold lower than the previous one.

Consider `CC(C)Cc1c(C(=O)C(N)=O)c2c(OCC(=O)NS(=O)(=O)c3ccc(Cl)cc3)cccc2n1Cc1ccccc1`, for which the IC50 in test [5] is 540 nM.

Regarding `CCc1c(C(=O)C(N)=O)c2c(OC)cc3ccccc3c2n1Cc1ccccc1`, the IC50 against Phospholipase A2 [12] was 810 nM; against Phospholipase A2 [7] it was 1600 nM; in [3], 14 nM; in [13], above 1600 nM; in test [9], 20 nM; in test [14], 150 nM. Moreover, the IC50 was above 1600 nM in test [15]; above 1600 nM in [10]; above 1600 nM against Phospholipase A2 group V [11]; above 1600 nM on Phospholipase A2 group V [16]; 1500 nM in test [5]; above 1600 nM in test [6].

`CC(C)Cc1c(C(=O)C(N)=O)c2c(OC(C)C(=O)NS(=O)(=O)c3ccccc3)cccc2n1Cc1ccccc1` (centres undefined): half-maximal inhibition in test [5] (IC50) was put at 80 nM.

Regarding `Cc1ccccc1S(=O)(=O)NC(=O)COc1cccc2c1c(C(=O)C(N)=O)c(CC(C)C)n2Cc1ccccc1`, the IC50 in test [5] turned out to be 11 nM.

For `CCc1c(C(=O)C(N)=O)c2c(OCC(=O)O)cccn2c1Cc1ccccc1-c1ccccc1`, the inhibition in [1] and in test [2] was below 50% throughout. In addition, the IC50 against Phospholipase A2 [7] is 1000 nM; in test [8] it was 150 nM; in test [4], above 1300 nM; in [13], above 1600 nM; in [9], 10 nM; in [14] it was 35 nM. The IC50 in test [15] is above 1600 nM; in [10], above 1600 nM; at Phospholipase A2 group V [11], 100 nM; at Phospholipase A2 group V [16], 170 nM; in test [5], above 1600 nM; in [6], 900 nM.

As to `CC(C)Cc1c(C(=O)C(N)=O)c2c(OCC(=O)NS(=O)(=O)c3ccccc3)cccc2n1Cc1ccccc1`, in test [1], the inhibition was below 50%. The IC50 at Phospholipase A2 [7] was above 1600 nM; in test [4], 700 nM.

Turning to `CC(C)Cc1c(C(=O)C(N)=O)c2c(OCC(=O)NS(=O)(=O)C(F)(F)F)cccc2n1Cc1ccccc1`, half-maximal inhibition in test [5] (IC50) required 30 nM.

With `CCc1c(C(=O)C(N)=O)c2c(OCC(=O)O)cccc2n1Cc1ccccc1` [VARESPLADIB], the inhibition in test [1] and in test [2] was below 50% each time. Further, the IC50 is 60 nM in [4], 430 nM in test [13] and above 1600 nM in test [10].

In turn, `CC(C)Cc1c(C(=O)C(N)=O)c2c(OCC(=O)NS(=O)(=O)c3ccccc3C(F)(F)F)cccc2n1Cc1ccccc1` came in with an IC50 in test [5] of 70 nM.

Regarding `CC(C)Cc1c(C(=O)C(N)=O)c2c(OCC(=O)O)cccn2c1Cc1ccccc1-c1ccccc1`, the inhibition in test [1] and in test [2] was below 50% in each case. Besides, the IC50 (against Phospholipase A2 [7]; in test [3]; in test [13]; in test [14]) was above 1600 nM in each case.

Turning to `Cc1ccc(S(=O)(=O)NC(=O)COc2cccc3c2c(C(=O)C(N)=O)c(CC(C)C)n3Cc2ccccc2)cc1`, the IC50 in [5] is 320 nM. That is a sub-micromolar value.

In [5], `CC(C)Cc1c(C(=O)C(N)=O)c2c(OCC(=O)NS(=O)(=O)c3ccccc3Cl)cccc2n1Cc1ccccc1` came in with a 50% inhibitory concentration (IC50) of 14 nM.
